Assay results as given in ChEMBL document CHEMBL3045693, “Metabolism of diethofencarb (isopropyl 3,4-diethoxyphenylcarbamate) in rats: identification of metabolites in urine” (J Agric Food Chem, 2004).

Experiments:
Details in all cases: in vivo, 24 h
[1] = Drug excretion in Rattus norvegicus CD Sprague-Dawley (rat) urine assessed as 2-{2-ethoxy-4-[(isopropoxycarbonyl)amino]- phenoxy}acetic acid at 300 mg/5ml, po daily for 4 consecutive days measured within 1 day after final dose by NMR/MS analysis; type: ADME, organism-based
Summary of the method: (§1)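 Male CD (Sprague-Dawley) rats, 11 weeks old (n=4), housed individually in glass metabolism cages separating urine and feces. [phenyl-14C]-labelled compound given by gastric probe in corn oil at 300 mg/5 mL/kg daily for 4 days. Urine from the day after the last dose: aqueous layer hydrolysed with sulfatase (with β-glucuronidase activity) in 0.2 M acetate pH 5.0, 37 °C, 19 h. Ethyl acetate extraction, then HPLC/TLC purification and NMR/ESI-MS identification.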

[2] = Drug excretion in Rattus norvegicus CD Sprague-Dawley (rat) urine assessed as 1-hydroxypropan-2-yl 3-ethoxy-4-hydroxycarbanilate at 300 mg/5ml, po daily for 4 consecutive days measured within 1 day after final dose by NMR/MS analysis; type: ADME, organism-based; summary of the method: as §1
[3] = Drug excretion in Rattus norvegicus CD Sprague-Dawley (rat) urine assessed as (4-acetamino-2-ethoxyphenoxy) acetic acid at 300 mg/5ml, po daily for 4 consecutive days measured within 1 day after final dose by NMR/MS analysis; type: ADME, organism-based; summary of the method: as §1
[4] = Drug excretion in Rattus norvegicus CD Sprague-Dawley (rat) urine assessed as 2-acetamino-3-{3-ethoxy-2-hydroxy-5-[(isopropoxycarbonyl) amino]phenylthio}propionic acid at 300 mg/5ml, po daily for 4 consecutive days measured within 1 day after final dose by NMR/MS analysis; type: ADME, organism-based; summary of the method: as §1
[5] = Drug excretion in Rattus norvegicus CD Sprague-Dawley (rat) urine assessed as 2-acetamino-3-{4-ethoxy-3-hydroxy-2-[(isopropoxycarbonyl)amino]phenylthio}propionic acid at 300 mg/5ml, po daily for 4 consecutive days measured within 1 day after final dose by NMR/MS analysis; type: ADME, organism-based; summary of the method: as §1
[6] = Drug excretion in Rattus norvegicus CDSprague-Dawley (rat) urine assessed as isopropyl 3-ethoxy-4- hydroxy-5-(methylthio) carbanilate at 300 mg/5ml, po daily for 4 consecutive days measured within 1 day after final dose by NMR/MS analysis; type: ADME, organism-based, CD Sprague-Dawley; summary of the method: as §1
[7] = Drug excretion in Rattus norvegicus CD Sprague-Dawley (rat) urine assessed as N-(3-ethoxy-4-hydroxyphenyl)-2-hydroxyacetamide at 300 mg/5ml, po daily for 4 consecutive days measured within 1 day after final dose by NMR/MS analysis; type: ADME, organism-based; summary of the method: as §1
[8] = Drug excretion in Rattus norvegicus CD Sprague-Dawley (rat) urine assessed as 2-acetamino- 3-[5-acetamino-3-ethoxy-2-hydroxyphenylthio]propionic acid at 300 mg/5ml, po daily for 4 consecutive days measured within 1 day after final dose by NMR/MS analysis; type: ADME, organism-based; summary of the method: as §1
[9] = Drug excretion in Rattus norvegicus CD Sprague-Dawley (rat) urine assessed as 3-(3-ethoxy-4-hydroxyphenyl)-4-hydroxy-5-methyloxazolidin- 2-one at 300 mg/5ml, po daily for 4 consecutive days measured within 1 day after final dose by NMR/MS analysis; type: ADME, organism-based; summary of the method: as §1
[10] = Drug excretion in Rattus norvegicus CD Sprague-Dawley (rat) urine assessed as N-(3-ethoxy-4-hydroxy-5-methylsulfinylphenyl) acetamide at 300 mg/5ml, po daily for 4 consecutive days measured within 1 day after final dose by NMR/MS analysis; type: ADME, organism-based; summary of the method: as §1
[11] = Drug excretion in Rattus norvegicus CD Sprague-Dawley (rat) urine assessed as N-(3-ethoxy-4- hydroxyphenyl)acetamide at 300 mg/5ml, po daily for 4 consecutive days measured within 1 day after final dose by NMR/MS analysis; type: ADME, organism-based; summary of the method: as §1

Measured: Drug excretion

CCOc1ccc(NC(=O)OC(C)C)cc1OCC [DIETHENOFENCARB]
Active: [1] | [2] | [3] | [4] | [5] | [6] | [7] | [8] | [9] | [10] | [11]
